Measured values taken from ChEMBL document CHEMBL3351600, “Sulfur, selenium and tellurium pseudopeptides: synthesis and biological evaluation” (Bioorg Med Chem, 2014).

Experiments:
Staphylococcus aureus = test: Antimicrobial activity against Staphylococcus aureus assessed as inhibition at 20 ug/6 mm disk after 1 to 2 days by agar diffusion assay; assay type: functional
In short: (§1)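 Standard agar diffusion: 6-mm paper disks loaded with 20 µg of compound were placed on inoculated plates. Inhibition-zone diameter (mm) was read after 1 and 2 days of growth.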

A-431 [1] = test: Cytotoxicity against human A431 cells assessed as cell viability after 24 hrs incubation by MTT assay; assay type: functional, cell-based; conditions: A-431, 24 h
In short: (§2)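 Cell lines came from DSMZ; primary human fibroblasts served as non-cancer controls. Cells were grown in medium with 10% FCS, seeded at 50,000 cells/ml, and grown 2 days at 37 °C, 10% CO2. Serial dilutions were then added for 24 h. MTT (final 0.5 mg/ml) was added for 2 h. Formazan was pelleted, PBS-washed, dissolved in isopropanol/0.4% HCl and read at 590 nm. Two parallel experiments were run. IC50 was taken as the concentration giving 50% of untreated-control absorbance.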

Candida albicans = test: Antimicrobial activity against Candida albicans assessed as inhibition at 20 ug/6 mm disk after 1 to 2 days by agar diffusion assay; assay type: functional; in short: as §1
MCF7 = test: Cytotoxicity against human MCF7 cells assessed as cell viability after 24 hrs incubation by MTT assay; assay type: functional, cell-based; conditions: MCF7, 24 h; in short: as §2
Aspergillus niger = test: Antimicrobial activity against Aspergillus niger assessed as inhibition at 20 ug/6 mm disk after 1 to 2 days by agar diffusion assay; assay type: functional; in short: as §1
[2] = Octanol-water partition coefficient, log P of the compound by HPLC analysis; assay type: physicochemical
In short: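 Lipophilicity was measured by reversed-phase HPLC on a Nucleosil C18 column with isocratic water/methanol (3:1) at 0.5 ml/min and UV detection at 230 and 245 nm. Dead time was set with thiourea (t0 0.728 min). Retention factor was k = (tR − t0)/t0, and log P came from a calibration against at least six reference compounds.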

[3] = Lipophilicity, log K of the compound by HPLC analysis
Pseudomonas aeruginosa = test: Antimicrobial activity against Pseudomonas aeruginosa assessed as inhibition at 20 ug/6 mm disk after 1 to 2 days by agar diffusion assay; assay type: functional; in short: as §1
Klebsiella pneumoniae = test: Antimicrobial activity against Klebsiella pneumoniae assessed as inhibition at 20 ug/6 mm disk after 1 to 2 days by agar diffusion assay; assay type: functional; in short: as §1
Escherichia coli = test: Antimicrobial activity against Escherichia coli tolC assessed as inhibition at 20 ug/6 mm disk after 1 to 2 days by agar diffusion assay; assay type: functional; in short: as §1
Saccharomyces cerevisiae = test: Antimicrobial activity against Saccharomyces cerevisiae assessed as inhibition at 20 ug/6 mm disk after 1 to 2 days by agar diffusion assay; assay type: functional; in short: as §1
[4] = Cytotoxicity against human fibroblasts assessed as cell viability after 24 hrs incubation by MTT assay; assay type: cell-based; conditions: Fibroblast; in short: as §2
Micrococcus luteus = test: Antimicrobial activity against Micrococcus luteus assessed as inhibition at 20 ug/6 mm disk after 1 to 2 days by agar diffusion assay; assay type: functional; in short: as §1
Mycolicibacterium phlei = test: Antimicrobial activity against Mycobacterium phlei assessed as inhibition at 20 ug/6 mm disk after 1 to 2 days by agar diffusion assay; assay type: functional; in short: as §1
A-431 [5] = test: Reduction in ROS in human A431 cells assessed as decrease in hydrogen peroxide level at 0.1 to 10 ng/ml after 1 hr by DCHFA assay; assay type: functional, cell-based
In short: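 A-431 cells were seeded at 10^5 per well and exposed to a range of compound concentrations for 1 h. They were then loaded with DCHFA probe for 30 min in the dark. Fluorescence was read immediately at ex/em 485/528 nm and expressed as arbitrary units per 10^5 cells.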

Row | Compound | diameter of the inhibition zone (DIZ) (Staphylococcus aureus) | IC50 (A-431 [1]) | diameter of the inhibition zone (DIZ) (Candida albicans) | IC50 (MCF7) | diameter of the inhibition zone (DIZ) (Aspergillus niger) | logP [2] | log K [3] | diameter of the inhibition zone (DIZ) (Pseudomonas aeruginosa) | diameter of the inhibition zone (DIZ) (Klebsiella pneumoniae) | Retention_time | diameter of the inhibition zone (DIZ) (Escherichia coli) | diameter of the inhibition zone (DIZ) (Saccharomyces cerevisiae) | IC50 [4] | diameter of the inhibition zone (DIZ) (Micrococcus luteus) | diameter of the inhibition zone (DIZ) (Mycolicibacterium phlei) | Activity (A-431 [5])
1 | COc1ccc(N(CC(=O)NCCCSc2ccccc2)C(=O)/C=C/c2ccccc2)cc1 | 0 mm | ≥ 100 µM | 0 mm | ≥ 100 µM | 0 mm | 4 | 0.39 | 0 mm | 0 mm | 2.514 min | 0 mm | 0 mm | ≥ 100 µM | 0 mm | 15 mm | –
2 | NC(N)=S [THIOUREA] | – | – | – | – | – | – | – | – | – | 0.728 min | – | – | – | – | – | –
3 | COc1ccc(N(CC(=O)NCCCSc2ccccc2)C(=O)CNC(=O)OC(C)(C)C)cc1 | 0 mm | ≥ 100 µM | 0 mm | ≥ 100 µM | 0 mm | 3.12 | 0.3 | 0 mm | 0 mm | 2.17 min | 0 mm | 0 mm | ≥ 100 µM | 0 mm | 0 mm | –
4 | COc1ccc(N(CC(=O)NCCC[Te]c2ccccc2)C(=O)/C=C/c2ccccc2)cc1 | 11 mm | 6 µM | 0 mm | 2 µM | 0 mm | 1.31 | -0.84 | 9 mm | 13 mm | 0.834 min | 11 mm | 0 mm | 5 µM | 8 mm | 12 mm | Dose-dependent effect
5 | Cc1ccc(C(C)C)c(O)c1 [THYMOL] | – | – | – | – | – | – | -0.12 | – | – | 1.285 min | – | – | – | – | – | –
6 | COc1ccc(N(CC(=O)NCCC[Se]c2ccccc2)C(=O)CCSC2=C(C)C(=O)c3ccccc3C2=O)cc1 | 0 mm | 17 µM | 0 mm | 8 µM | 0 mm | 4.23 | 0.55 | 0 mm | 0 mm | 3.297 min | 0 mm | 0 mm | 24 µM | 7 mm | 0 mm | –
7 | COc1ccc(N(CC(=O)NCCC[Se]c2ccccc2)C(=O)CNC(=O)OC(C)(C)C)cc1 | 0 mm | ≥ 100 µM | 0 mm | ≥ 100 µM | 0 mm | 3.3 | -0.01 | 0 mm | 0 mm | 1.434 min | 0 mm | 0 mm | ≥ 100 µM | 0 mm | 0 mm | –
8 | COc1ccc(N(CC(=O)NCCCSc2ccccc2)C(=O)CCSC2=C(C)C(=O)c3ccccc3C2=O)cc1 | 0 mm | 17 µM | 0 mm | 16 µM | 0 mm | 4.2 | 0.48 | 0 mm | 0 mm | 2.94 min | 0 mm | 0 mm | 26 µM | 0 mm | 0 mm | –
9 | c1ccc2ccccc2c1 | – | – | – | – | – | – | 0.2 | – | – | 1.894 min | – | – | – | – | – | –
10 | O=C(COC(=O)/C=C/c1ccccc1)NCCC[Te]c1ccccc1 | 0 mm | 6 µM | 0 mm | 1 µM | 0 mm | 3.01 | -0.06 | 0 mm | 0 mm | 1.356 min | 0 mm | 0 mm | 11 µM | 7 mm | 0 mm | Dose-dependent effect
11 | c1ccccc1 [BENZENE] | – | – | – | – | – | – | -0.53 | – | – | – | – | – | – | – | – | –
12 | Cc1ccccc1 [TOLUENE] | – | – | – | – | – | – | – | – | – | 1.508 min | – | – | – | – | – | –
13 | COc1ccc(N(CC(=O)NCCC[Se]c2ccccc2)C(=O)C#Cc2ccccc2)cc1 | 0 mm | ≥ 100 µM | 0 mm | ≥ 100 µM | 19 mm | 2.6 | -0.25 | 0 mm | 0 mm | 1.134 min | 0 mm | 0 mm | ≥ 100 µM | 0 mm | 0 mm | –
14 | CC(=O)Nc1ccccc1 [ACETANILIDE] | – | – | – | – | – | – | -0.94 | – | – | 0.811 min | – | – | – | – | – | –
15 | c1ccc2c(c1)ccc1ccccc12 | – | – | – | – | – | – | 0.6 | – | – | 3.615 min | – | – | – | – | – | –
